# Many of the other results were omitted from the sample, so hits are more common in it than they were.
# HUVEC prolif 384: inhibitors of human endothelial cell proliferation; hit rate 1.1% among 86,000; viability, % at 10 µM (by protocol); HUVEC proliferation, CellTiter-Glo luminescence, 72 h; hits give low values;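 active = viability at or below 30%; inactive = viability above 30%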;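 note: 100% = median luminescence of DMSO-only cell control wells on each plate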
# Candida biofilm: kills Candida albicans biofilms | C. albicans biofilm + clotrimazole, Alamar Blue | inhibition, % at 6 µM | AID 834 | hit rate 0.14% among 85,000;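 active = inhibition above 20%; inactive = inhibition below 20%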;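 note: preformed 24 hr biofilms exposed to compound for 48 hr; 0% = biofilm without compound and 100% = blank killed by clotrimazole plus chlorhexidine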
# HCT116 bCat-KO: beta-catenin-lacking colon tumor cell growth suppression; HCT116 beta-catenin knockout viability, CellTiter-Glo, 60 h; hits give low values; viability, % at 10 µM; hit rate 1.5% among 140,000; AID 818;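 active = viability at or under a set limit, the compound median less 4 SD, cut at about 6% in these data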;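 note: 0% = Hyamine 1622 control at 20 µM and 100% = untreated cell control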
# Lung fibro prol: blocks proliferation of human lung fibroblasts. LL 47 human lung fibroblast viability, ATP luminescence; hits give low values. viability, % at 10 µM. hit rate 1.1% among 85,000. AID 719;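 active = viability at or below 50% in the single dose screen; inactive = viability above 50%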;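 note: compound exposure lasted 72 h before the ATP readout; 100% = median luminescence of untreated cell-only wells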
#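 test system = LL 47 human lung fibroblasts | amount = 1,150 fibroblasts seeded per well | medium = 15% FBS in IMEM | times = overnight cell rest, 72 h compound treatment at 37 °C | measured by = CellTiter-Glo luminescence measuring cellular ATP | read-out = viability percentage against median untreated-cell control | benchmarks = cell-only wells, no compound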
# HCT116 PTEN-null: growth suppressors of cells with PTEN tumor suppressor deletion | HCT116 PTEN-null viability, CellTiter-Glo, 60 h; hits give low values | viability, % at 10 µM | hit rate 1.2% among 140,000;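 active = viability at or below a set limit, 4 SD under the median of all tested compounds, cut at about 3.7% in these data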;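 note: PTEN knockout HCT116 line with beta catenin targeted HCT116 as companion control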
# H69AR growth 86K: blocks growth of human H69AR lung tumor cells. H69AR lung tumor viability, ATP luminescence, 72 h; hits give low values. viability, % at 10 µM. hit rate 6% among 85,000. AID 598;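 active = viability at or below 40%; inactive = viability above 40%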;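 note: multidrug resistant small cell line overexpressing MRP-1 efflux transporter; 100% = mean luminescence of untreated control wells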
# * marks the source's active call; other numbers are inactive results; x = no result given.
SMILES,HUVEC prolif 384,Candida biofilm,HCT116 bCat-KO,Lung fibro prol,HCT116 PTEN-null,H69AR growth 86K
O=C(CCS(=O)(=O)c1ccc(Br)cc1)Nc1ccc(Br)cc1F,x,x,79,x,81,x
N#Cc1c(N)nc2c(c1-c1ccc3c(c1)OCO3)CCc1ccccc1-2,x,x,57,x,60,x
Cc1cc(C)c(C(=O)/C=C/c2cccc3ccccc23)c(=O)[nH]1,x,x,1.5*,x,2.3*,x
Cc1sc2nc(SCC(=O)NCc3ccco3)n(C)c(=O)c2c1C,84,6,99,100,112,90
Cc1cc(C)n(C(=O)CNC(=O)COc2ccccc2)n1,98,5,99,102,94,86
CCCCC(=O)NC1(C(F)(F)F)C(=O)N(CC(C)C)C2=C1C(=O)CC(C)(C)C2 (stereo not given),x,x,99,x,94,x
CC1CN(C(=O)C2(C)CC2(Br)Br)CC(C)O1 (stereo not given),x,x,93,x,88,x
CC(C)OCCCNC(=O)C1CCC(CNS(=O)(=O)c2ccccc2)CC1 (stereo not given),x,x,84,x,86,x
COc1ccc(-c2n[nH]c(C)c2-c2ccc(Cl)cc2)c(O)c1OC,60,6,44,90,41,35*
O=[N+]([O-])c1cc(CN2CCCC2)c2cccnc2c1O,x,x,94,x,88,x
Cc1ccc(OCc2nn3c(-c4ccco4)nnc3s2)cc1,96,1,82,111,99,94
COc1ccc2[nH]c3nc(SCc4nnc(-c5ccccc5)o4)nnc3c2c1,65,-3,81,101,73,9.3*
CCN(CC)CCN(Cc1cc2cc3c(cc2[nH]c1=O)OCCO3)C(=O)NC1CCCCC1,89,-3,90,93,83,35*
COc1cc(/C=C/C(=O)O)cc(S(=O)(=O)NC2CC2)c1OC,x,x,89,x,99,x
CCC(C)n1c(=S)[nH]c2c(sc3ccc([N+](=O)[O-])cc32)c1=O (stereo not given),x,x,65,x,64,x
O=C(Nc1ccc(N2CCCC2)cc1)C(Cl)c1ccccc1 (stereo not given),97,12,72,92,92,22*
COc1cccc2c1C(=O)c1c(O)c3c(c(O)c1C2=O)C[C@@](O)(C(C)=O)C[C@@H]3O[C@H]1C[C@H](N)[C@H](O)[C@H](C)O1,x,x,0.8*,x,0.8*,x
CCOC(=O)c1nnn(-c2nonc2-n2cccc2)c1CCl,3.3*,1,85,35*,85,1.5*
O=C(CC(=O)c1cc(Cl)ccc1O)c1ccccc1,35,5,16,40*,22,11*
Cc1ccc(NC(=O)CSc2nc3ccccc3c(=O)n2CCCN2CCCCC2)cc1C,13*,11,1.9*,3.0*,2.1*,2.2*
CC(=O)c1cc2c(cc1NS(=O)(=O)c1ccc(C)cc1)OCCO2,60,1,58,81,48,18*
COc1ccccc1N(C(C)=O)c1nc(C)cc(C)c1C#N,89,4,92,89,95,74
CCCNC(=S)N1CCC(c2nc3cc(C)c(C)cc3[nH]2)CC1,x,x,89,x,89,x
O=C(Nc1ccc(Cl)c(Cl)c1)C1CC(=O)N(c2ccc(Br)cc2)C1 (stereo not given),54,7,38,103,44,9.0*
CC(=O)Nc1nnc(-c2ccc3c(c2)CCCC3)o1,100,14,87,95,110,76
SMILES,HUVEC prolif 384,Candida biofilm,HCT116 bCat-KO,Lung fibro prol,HCT116 PTEN-null,H69AR growth 86K
CC(=O)N(c1nc(CCl)cs1)c1c(C)cc(C)cc1C,x,x,98,x,92,x
O=C(CCN1C(=O)/C(=C/C=C/c2ccccc2)SC1=S)Nc1nccs1,x,x,58,x,64,x
CCN=c1scc(-c2ccco2)n1/N=C/c1ccc(O)cc1,118,6,104,122,90,40*
CCCC(=O)Nc1ccc(C)c(O)c1,x,x,1.0*,x,1.0*,x
O=C(COc1ccc(S(=O)(=O)N2CCOCC2)cc1)Nc1ccc(Cl)c(C(F)(F)F)c1,52,-4,38,59,28,25*
Cc1ccc(N(CC(=O)Nc2cccc(C)c2)S(=O)(=O)c2cccc3nonc23)cc1,75,4,89,81,73,83
COC(=O)[C@@]1(Cc2ccccc2)[C@@H]2C(=CC(=O)[C@H]2CC(=O)C(=O)N(C)C)CN1C(=O)c1ccccc1,x,x,2.4*,x,1.7*,x
Cc1ccc(C(=O)C(C)OC(=O)c2ccccc2[N+](=O)[O-])cc1 (stereo not given),x,x,79,x,93,x
Cc1nc2cc(N3CCCCC3)c(NC(=O)c3ccncc3)cc2c(=O)n1Cc1ccc(Cl)cc1,x,x,1.2*,x,1.1*,x

# Screening results deposited in PubChem BioAssay by several laboratories.
